From ChEMBL document CHEMBL2062460, “Disubstituted thiourea derivatives and their activity on CNS: synthesis and biological evaluation” (Eur J Med Chem, 2012)
Converted amounts (≈) assume the structure as drawn. The source made the active and inactive calls. No cut-off for these calls is given here.

Legend:
[1] = tested on: Staphylococcus epidermidis; assay: Antibacterial activity against Staphylococcus epidermidis ATCC 12228 at 400 ug/disc after 18 hrs by disc diffusion method; format: functional; conditions: ATCC 12228, 18 h, read-out: DIZ
Procedure, shortened: (§1)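 Disc diffusion per CLSI on Mueller–Hinton II agar; 9 mm paper discs loaded from methanol or DMSO solutions to 400 µg per disc, dried; growth inhibition zone diameter read after 18 h at 35 °C.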

Staphylococcus aureus [2] = assay: Antibacterial activity against Staphylococcus aureus NCTC 4163 at 400 ug/disc after 18 hrs by disc diffusion method; format: functional; conditions: NCTC 4163, 18 h, read-out: DIZ; procedure, shortened: as §1
Staphylococcus aureus [3] = assay: Antibacterial activity against Staphylococcus aureus ATCC 6538 at 400 ug/disc after 18 hrs by disc diffusion method; format: functional; conditions: ATCC 6538, 18 h, read-out: DIZ; procedure, shortened: as §1
Bacillus cereus = assay: Antibacterial activity against Bacillus cereus ATCC 11778 at 400 ug/disc after 18 hrs by disc diffusion method; format: functional; conditions: ATCC 11778, 18 h, read-out: DIZ; procedure, shortened: as §1
Escherichia coli [4] = assay: Antibacterial activity against Escherichia coli ATCC 10538 at 400 ug/disc after 18 hrs by disc diffusion method; format: functional, organism-based; procedure, shortened: as §1
Escherichia coli [5] = assay: Antibacterial activity against Escherichia coli ATCC 25922 at 400 ug/disc after 18 hrs by disc diffusion method; format: functional, organism-based; procedure, shortened: as §1
Pseudomonas aeruginosa [6] = assay: Antibacterial activity against Pseudomonas aeruginosa ATCC 15442 at 400 ug/disc after 18 hrs by disc diffusion method; format: functional, organism-based; procedure, shortened: as §1
Pseudomonas aeruginosa [7] = assay: Antibacterial activity against Pseudomonas aeruginosa NCTC 6749 at 400 ug/disc after 18 hrs by disc diffusion method; format: functional, organism-based; procedure, shortened: as §1
Pseudomonas aeruginosa [8] = assay: Antibacterial activity against Pseudomonas aeruginosa ATCC 27853 at 400 ug/disc after 18 hrs by disc diffusion method; format: functional, organism-based; procedure, shortened: as §1
Candida albicans [9] = assay: Antifungal activity against Candida albicans ATCC 10231 at 400 ug/disc after 18 hrs by disc diffusion method; format: functional, organism-based
Procedure, shortened: (§2)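 Yeasts tested by disc diffusion (CLSI) on RPMI agar with 2% glucose; 9 mm paper discs bearing 400 µg compound from methanol or DMSO solution; inhibition zone diameter read after 18 h at 35 °C.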

Candida albicans [10] = assay: Antifungal activity against Candida albicans ATCC 90028 at 400 ug/disc after 18 hrs by disc diffusion method; format: functional, organism-based; procedure, shortened: as §2
Candida parapsilosis = assay: Antifungal activity against Candida parapsilosis ATCC 22019 at 400 ug/disc after 18 hrs by disc diffusion method; format: functional, organism-based; procedure, shortened: as §2
Staphylococcus aureus [11] = assay: Antibacterial activity against Staphylococcus aureus ATCC 25923 after 18 hrs by twofold serial agar dilution technique; format: functional; conditions: ATCC 25923, 18 h
Procedure, shortened: (§3)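 Twofold serial agar dilution on Mueller–Hinton II agar, following CLSI guidelines. Compounds were dissolved in methanol or DMSO and tested at final agar concentrations of 3.125–400 µg/mL. Final inoculum was 10^4 CFU/mL.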

Staphylococcus aureus [12] = assay: Antibacterial activity against Staphylococcus aureus ATCC 29213 after 18 hrs by twofold serial agar dilution technique; format: functional; conditions: ATCC 29213, 18 h; procedure, shortened: as §3
[13] = tested on: Staphylococcus epidermidis; assay: Antibacterial activity against Staphylococcus epidermidis ATCC 12228 after 18 hrs by twofold serial agar dilution technique; format: functional; conditions: ATCC 12228, 18 h; procedure, shortened: as §3
Bacillus subtilis = assay: Antibacterial activity against Bacillus subtilis ATCC 6633 after 18 hrs by twofold serial agar dilution technique; format: functional; conditions: ATCC 6633, 18 h
Enterococcus hirae = assay: Antibacterial activity against Enterococcus hirae ATCC 10541 after 18 hrs by twofold serial agar dilution technique; format: functional; conditions: ATCC 10541, 18 h
Micrococcus luteus = assay: Antibacterial activity against Micrococcus luteus ATCC 9341 after 18 hrs by twofold serial agar dilution technique; format: functional; conditions: ATCC 9341, 18 h
Staphylococcus aureus [14] = assay: Antibacterial activity against methicillin-susceptible Staphylococcus aureus clinical isolate 261/08 after 18 hrs by twofold serial agar dilution technique; format: functional; conditions: clinical isolate 261/08, 18 h
Procedure, shortened: (§4)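 Clinical isolates came from patients in Warsaw Medical University Hospitals and were classed as methicillin-susceptible or -resistant. MIC was determined by twofold serial agar dilution on Mueller–Hinton II agar (CLSI), 3.125–400 µg/mL in agar, with compounds in methanol or DMSO. Inoculum was 10^4 CFU/mL and plates were read after 18 h at 35 °C.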

Staphylococcus aureus [15] = assay: Antibacterial activity against methicillin-susceptible Staphylococcus aureus clinical isolate 267/08 after 18 hrs by twofold serial agar dilution technique; format: functional; conditions: clinical isolate 267/08, 18 h; procedure, shortened: as §4
Staphylococcus aureus [16] = assay: Antibacterial activity against methicillin-susceptible Staphylococcus aureus clinical isolate 268/08 after 18 hrs by twofold serial agar dilution technique; format: functional; conditions: clinical isolate 268/08, 18 h; procedure, shortened: as §4
Staphylococcus aureus [17] = assay: Antibacterial activity against methicillin-susceptible Staphylococcus aureus clinical isolate 269/08 after 18 hrs by twofold serial agar dilution technique; format: functional; conditions: clinical isolate 269/08, 18 h; procedure, shortened: as §4
Staphylococcus aureus [18] = assay: Antibacterial activity against methicillin-susceptible Staphylococcus aureus clinical isolate 339/09 after 18 hrs by twofold serial agar dilution technique; format: functional; conditions: clinical isolate 339/09, 18 h; procedure, shortened: as §4
Staphylococcus aureus [19] = assay: Antibacterial activity against methicillin-susceptible Staphylococcus aureus clinical isolate 369/09 after 18 hrs by twofold serial agar dilution technique; format: functional; conditions: clinical isolate 369/09, 18 h; procedure, shortened: as §4
Staphylococcus aureus [20] = assay: Antibacterial activity against methicillin-susceptible Staphylococcus aureus clinical isolate 372/09 after 18 hrs by twofold serial agar dilution technique; format: functional; conditions: clinical isolate 372/09, 18 h; procedure, shortened: as §4
Staphylococcus aureus [21] = assay: Antibacterial activity against methicillin-resistant Staphylococcus aureus clinical isolate 275/08 after 18 hrs by twofold serial agar dilution technique; format: functional; conditions: clinical isolate 275/08, 18 h; procedure, shortened: as §4
Staphylococcus aureus [22] = assay: Antibacterial activity against methicillin-resistant Staphylococcus aureus clinical isolate 277/08 after 18 hrs by twofold serial agar dilution technique; format: functional; conditions: clinical isolate 277/08, 18 h; procedure, shortened: as §4
Staphylococcus aureus [23] = assay: Antibacterial activity against methicillin-resistant Staphylococcus aureus clinical isolate 306/08 after 18 hrs by twofold serial agar dilution technique; format: functional; conditions: clinical isolate 306/08, 18 h; procedure, shortened: as §4
Staphylococcus aureus [24] = assay: Antibacterial activity against methicillin-resistant Staphylococcus aureus clinical isolate 307/08 after 18 hrs by twofold serial agar dilution technique; format: functional; conditions: clinical isolate 307/08, 18 h; procedure, shortened: as §4
Staphylococcus aureus [25] = assay: Antibacterial activity against methicillin-resistant Staphylococcus aureus clinical isolate 309/08 after 18 hrs by twofold serial agar dilution technique; format: functional; conditions: clinical isolate 309/08, 18 h; procedure, shortened: as §4
Staphylococcus aureus [26] = assay: Antibacterial activity against methicillin-resistant Staphylococcus aureus clinical isolate 329/08 after 18 hrs by twofold serial agar dilution technique; format: functional; conditions: clinical isolate 329/08, 18 h; procedure, shortened: as §4
Staphylococcus aureus [27] = assay: Antibacterial activity against methicillin-resistant Staphylococcus aureus clinical isolate 356/09 after 18 hrs by twofold serial agar dilution technique; format: functional; conditions: clinical isolate 356/09, 18 h; procedure, shortened: as §4
[28] = tested on: Staphylococcus epidermidis; assay: Antibacterial activity against methicillin-resistant Staphylococcus epidermidis clinical isolate 311/08 after 18 hrs by twofold serial agar dilution technique; format: functional; conditions: clinical isolate 311/08, 18 h; procedure, shortened: as §4
[29] = tested on: Staphylococcus epidermidis; assay: Antibacterial activity against methicillin-resistant Staphylococcus epidermidis clinical isolate 317/08 after 18 hrs by twofold serial agar dilution technique; format: functional; conditions: clinical isolate 317/08, 18 h; procedure, shortened: as §4
[30] = tested on: Staphylococcus epidermidis; assay: Antibacterial activity against methicillin-resistant Staphylococcus epidermidis clinical isolate 340/09 after 18 hrs by twofold serial agar dilution technique; format: functional; conditions: clinical isolate 340/09, 18 h; procedure, shortened: as §4
[31] = tested on: Staphylococcus epidermidis; assay: Antibacterial activity against methicillin-resistant Staphylococcus epidermidis clinical isolate 343/09 after 18 hrs by twofold serial agar dilution technique; format: functional; conditions: clinical isolate 343/09, 18 h; procedure, shortened: as §4
[32] = tested on: Staphylococcus epidermidis; assay: Antibacterial activity against methicillin-resistant Staphylococcus epidermidis clinical isolate 377/09 after 18 hrs by twofold serial agar dilution technique; format: functional; conditions: clinical isolate 377/09, 18 h; procedure, shortened: as §4

Row | SMILES | zone of inhibition at 400 µg/disc [1] [mm] | zone of inhibition at 400 µg/disc (Staphylococcus aureus [2]) [mm] | zone of inhibition at 400 µg/disc (Staphylococcus aureus [3]) [mm] | zone of inhibition at 400 µg/disc (Bacillus cereus) [mm] | diameter of the inhibition zone (DIZ) (Escherichia coli [4]) | diameter of the inhibition zone (DIZ) (Escherichia coli [5]) | diameter of the inhibition zone (DIZ) (Pseudomonas aeruginosa [6]) | diameter of the inhibition zone (DIZ) (Pseudomonas aeruginosa [7]) | diameter of the inhibition zone (DIZ) (Pseudomonas aeruginosa [8]) | diameter of the inhibition zone (DIZ) (Candida albicans [9]) | diameter of the inhibition zone (DIZ) (Candida albicans [10]) | diameter of the inhibition zone (DIZ) (Candida parapsilosis) | MIC (Staphylococcus aureus [11]) [µg/mL] | MIC (Staphylococcus aureus [12]) [µg/mL] | MIC [13] [µg/mL] | MIC (Bacillus subtilis) [µg/mL] | MIC (Enterococcus hirae) [µg/mL] | MIC (Micrococcus luteus) [µg/mL] | MIC (Staphylococcus aureus [14]) [µg/mL] | MIC (Staphylococcus aureus [15]) [µg/mL] | also measured
1 | Fc1ccc(NC(=S)Nc2nc[nH]n2)cc1 | 16 | 14 | 14 | 16 | inactive | inactive | inactive | inactive | inactive | inactive | inactive | inactive | 50 (≈ 211 µM) | 25 (≈ 105 µM) | 25 (≈ 105 µM) | 12.5 (≈ 52.7 µM) | 400 (≈ 1690 µM) | 6.25 (≈ 26.3 µM) | 50 (≈ 211 µM) | 50 (≈ 211 µM) | MIC (Staphylococcus aureus [16]): 100 µg/mL (≈ 421 µM); MIC (Staphylococcus aureus [17]): 50 µg/mL (≈ 211 µM); MIC (Staphylococcus aureus [18]): 50 µg/mL (≈ 211 µM); MIC (Staphylococcus aureus [19]): 50 µg/mL (≈ 211 µM); MIC (Staphylococcus aureus [20]): 50 µg/mL (≈ 211 µM); MIC (Staphylococcus aureus [21]): 100 µg/mL (≈ 421 µM); MIC (Staphylococcus aureus [22]): 50 µg/mL (≈ 211 µM); MIC (Staphylococcus aureus [23]): 50 µg/mL (≈ 211 µM); MIC (Staphylococcus aureus [24]): 50 µg/mL (≈ 211 µM); MIC (Staphylococcus aureus [25]): 50 µg/mL (≈ 211 µM); MIC (Staphylococcus aureus [26]): 50 µg/mL (≈ 211 µM); MIC (Staphylococcus aureus [27]): 50 µg/mL (≈ 211 µM); MIC [28]: 50 µg/mL (≈ 211 µM); MIC [29]: 50 µg/mL (≈ 211 µM); MIC [30]: 50 µg/mL (≈ 211 µM); MIC [31]: 50 µg/mL (≈ 211 µM); MIC [32]: 50 µg/mL (≈ 211 µM)
2 | S=C(Nc1nc[nH]n1)Nc1ccccc1Br | 12 | 11 | 12 | 12 | inactive | inactive | inactive | inactive | inactive | inactive | inactive | inactive | 50 (≈ 168 µM) | 50 (≈ 168 µM) | 25 (≈ 83.8 µM) | 12.5 (≈ 41.9 µM) | 400 (≈ 1340 µM) | 6.25 (≈ 21 µM) | 50 (≈ 168 µM) | 50 (≈ 168 µM) | MIC (Staphylococcus aureus [16]): 50 µg/mL (≈ 168 µM); MIC (Staphylococcus aureus [17]): 50 µg/mL (≈ 168 µM); MIC (Staphylococcus aureus [18]): 50 µg/mL (≈ 168 µM); MIC (Staphylococcus aureus [19]): 50 µg/mL (≈ 168 µM); MIC (Staphylococcus aureus [20]): 50 µg/mL (≈ 168 µM); MIC (Staphylococcus aureus [21]): 100 µg/mL (≈ 335 µM); MIC (Staphylococcus aureus [22]): 50 µg/mL (≈ 168 µM); MIC (Staphylococcus aureus [23]): 50 µg/mL (≈ 168 µM); MIC (Staphylococcus aureus [24]): 50 µg/mL (≈ 168 µM); MIC (Staphylococcus aureus [25]): 50 µg/mL (≈ 168 µM); MIC (Staphylococcus aureus [26]): 50 µg/mL (≈ 168 µM); MIC (Staphylococcus aureus [27]): 50 µg/mL (≈ 168 µM); MIC [28]: 100 µg/mL (≈ 335 µM); MIC [29]: 100 µg/mL (≈ 335 µM); MIC [30]: 50 µg/mL (≈ 168 µM); MIC [31]: 50 µg/mL (≈ 168 µM); MIC [32]: 50 µg/mL (≈ 168 µM)
